Experimental data from ChEMBL document CHEMBL3352316, “Optimization of physicochemical properties and safety profile of novel bacterial topoisomerase type II inhibitors (NBTIs) with activity against Pseudomonas aeruginosa” (Bioorg Med Chem, 2014).
Values after ≈ are worked out from the molar mass of the structure shown.

Columns and labels:
[1] = Aqueous solubility of the compound; format: physicochemical; details: buffer
Pseudomonas aeruginosa [2] = experiment: Antimicrobial activity against Pseudomonas aeruginosa PAO1 after 18 to 20 hrs by broth microdilution; format: functional
Method in brief: (§1)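 Broth microdilution followed CLSI guidelines in Mueller Hinton broth. Inocula were grown 18–20 h at 35 °C on blood agar. Compound in DMSO was tested in doubling dilutions from 64 to 0.06 µg/mL, at 2% DMSO final. Plates were incubated 18–20 h and read at OD 620 nm. MIC was taken as the concentration giving >90% growth inhibition.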

Escherichia coli [3] = experiment: Antimicrobial activity against Escherichia coli W3110 after 18 to 20 hrs by broth microdilution; format: functional; details: K-12 substr. W3110; method in brief: as §1
Staphylococcus aureus = experiment: Antimicrobial activity against methicillin-susceptible Staphylococcus aureus after 18 to 20 hrs by broth microdilution; format: functional; method in brief: as §1
[4] = Fraction unbound in human plasma by LC/MS-MS analysis; format: ADME, cell-free
Method in brief: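 Equilibrium dialysis: 10 µM compound was spiked into human plasma against phosphate buffer and rotated at 37 °C for 16 h. Plasma and buffer concentrations were quantified by LC/MS–MS with a C18 column and ESI MRM detection.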

[5] = Inhibition of Escherichia coli topoisomerase IV ATPase activity
[6] = Partition co-efficient, log D of the compound at pH 7.4 by shake flask method; format: physicochemical; details: buffer
Method in brief: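 Shake-flask method with 10 mM phosphate buffer pH 7.4 against n-octanol, shaken 1 h at 1200 rpm to equilibrium. Analysis was by LC/UV with MS confirmation.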

[7] = target: Voltage-gated inwardly rectifying potassium channel KCNH2 (Homo sapiens, UniProt Q12809); experiment: Inhibition of human ERG by cell-based patch clamp method
Voltage-gated inwardly rectifying potassium channel KCNH2, sequence (Q12809 whole entry): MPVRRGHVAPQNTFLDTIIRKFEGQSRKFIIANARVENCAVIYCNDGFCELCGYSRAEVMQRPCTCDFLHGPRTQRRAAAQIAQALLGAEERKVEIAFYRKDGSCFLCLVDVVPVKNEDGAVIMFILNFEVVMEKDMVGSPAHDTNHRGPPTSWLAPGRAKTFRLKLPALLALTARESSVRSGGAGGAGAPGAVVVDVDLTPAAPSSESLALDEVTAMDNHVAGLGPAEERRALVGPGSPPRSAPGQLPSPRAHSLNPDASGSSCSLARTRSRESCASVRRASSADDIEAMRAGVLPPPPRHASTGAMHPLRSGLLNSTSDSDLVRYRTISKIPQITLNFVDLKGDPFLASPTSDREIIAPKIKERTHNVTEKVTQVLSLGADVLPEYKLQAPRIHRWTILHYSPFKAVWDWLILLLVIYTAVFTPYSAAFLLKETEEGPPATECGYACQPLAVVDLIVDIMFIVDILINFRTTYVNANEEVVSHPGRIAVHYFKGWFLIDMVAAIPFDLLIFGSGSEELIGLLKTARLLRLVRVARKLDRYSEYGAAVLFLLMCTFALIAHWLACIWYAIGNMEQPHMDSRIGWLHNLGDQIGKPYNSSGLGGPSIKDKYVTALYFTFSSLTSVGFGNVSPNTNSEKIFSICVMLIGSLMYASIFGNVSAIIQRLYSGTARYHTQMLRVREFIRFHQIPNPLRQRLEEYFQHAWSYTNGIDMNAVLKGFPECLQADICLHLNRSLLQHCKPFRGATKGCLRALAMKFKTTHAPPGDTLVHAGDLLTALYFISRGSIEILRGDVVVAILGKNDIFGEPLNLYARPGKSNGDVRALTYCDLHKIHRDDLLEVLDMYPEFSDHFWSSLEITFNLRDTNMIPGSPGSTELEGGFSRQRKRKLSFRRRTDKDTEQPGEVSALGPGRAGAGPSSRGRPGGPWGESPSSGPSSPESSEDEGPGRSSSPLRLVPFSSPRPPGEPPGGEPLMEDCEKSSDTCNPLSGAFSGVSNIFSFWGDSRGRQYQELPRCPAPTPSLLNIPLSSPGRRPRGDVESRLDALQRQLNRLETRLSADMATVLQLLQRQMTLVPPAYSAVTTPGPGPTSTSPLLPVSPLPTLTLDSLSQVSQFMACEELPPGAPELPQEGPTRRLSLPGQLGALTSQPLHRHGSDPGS

Pseudomonas aeruginosa [8] = experiment: Antimicrobial activity against Pseudomonas aeruginosa clinical isolate after 18 to 20 hrs by broth microdilution; format: functional; method in brief: as §1
Escherichia coli [9] = experiment: Antimicrobial activity against Escherichia coli after 18 to 20 hrs by broth microdilution; format: functional; method in brief: as §1
Klebsiella pneumoniae = experiment: Antimicrobial activity against Klebsiella pneumoniae after 18 to 20 hrs by broth microdilution; format: functional; method in brief: as §1
[10] = Clearance in rat at 10 mg/kg, iv; format: ADME, organism-based; set-up: dose 10 mg/kg, route intravenous; details: in vivo
Method in brief: (§2)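 Male rats (Wistar Han) and Beagle dogs received 10 mg/kg as a 15 min iv infusion. Serial 200 µL whole-blood samples were taken from 0 to 24 h. Plasma levels were measured by LC–MS/MS against a standard curve after methanol protein precipitation. Parameters were estimated non-compartmentally.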

[11] = Volume of distribution in rat at 10 mg/kg, iv; format: ADME, organism-based; set-up: dose 10 mg/kg, route intravenous; details: in vivo; method in brief: as §2
[12] = Half life in rat at 10 mg/kg, iv; format: ADME, organism-based; set-up: dose 10 mg/kg, route intravenous; details: in vivo; method in brief: as §2
[13] = AUC in rat at 10 mg/kg, iv; format: ADME, organism-based; set-up: dose 10 mg/kg, route intravenous; details: plasma; method in brief: as §2
[14] = Clearance in beagle dog at 10 mg/kg, iv; format: ADME, organism-based, Canis lupus familiaris; set-up: dose 10 mg/kg, route intravenous; details: in vivo; method in brief: as §2
[15] = Volume of distribution in beagle dog at 10 mg/kg, iv; format: ADME, organism-based, Canis lupus familiaris; set-up: dose 10 mg/kg, route intravenous; details: in vivo; method in brief: as §2
[16] = Half life in beagle dog at 10 mg/kg, iv; format: ADME, organism-based, Canis lupus familiaris; set-up: dose 10 mg/kg, route intravenous; details: in vivo; method in brief: as §2
[17] = AUC in beagle dog at 10 mg/kg, iv; format: ADME, organism-based, Canis lupus familiaris; set-up: dose 10 mg/kg, route intravenous; details: plasma; method in brief: as §2
[18] = target: Sodium-dependent noradrenaline transporter (Homo sapiens) (UniProt P23975); experiment: Inhibition of NET (unknown origin) at 30 uM
Sodium-dependent noradrenaline transporter (Homo sapiens), sequence (P23975 whole entry): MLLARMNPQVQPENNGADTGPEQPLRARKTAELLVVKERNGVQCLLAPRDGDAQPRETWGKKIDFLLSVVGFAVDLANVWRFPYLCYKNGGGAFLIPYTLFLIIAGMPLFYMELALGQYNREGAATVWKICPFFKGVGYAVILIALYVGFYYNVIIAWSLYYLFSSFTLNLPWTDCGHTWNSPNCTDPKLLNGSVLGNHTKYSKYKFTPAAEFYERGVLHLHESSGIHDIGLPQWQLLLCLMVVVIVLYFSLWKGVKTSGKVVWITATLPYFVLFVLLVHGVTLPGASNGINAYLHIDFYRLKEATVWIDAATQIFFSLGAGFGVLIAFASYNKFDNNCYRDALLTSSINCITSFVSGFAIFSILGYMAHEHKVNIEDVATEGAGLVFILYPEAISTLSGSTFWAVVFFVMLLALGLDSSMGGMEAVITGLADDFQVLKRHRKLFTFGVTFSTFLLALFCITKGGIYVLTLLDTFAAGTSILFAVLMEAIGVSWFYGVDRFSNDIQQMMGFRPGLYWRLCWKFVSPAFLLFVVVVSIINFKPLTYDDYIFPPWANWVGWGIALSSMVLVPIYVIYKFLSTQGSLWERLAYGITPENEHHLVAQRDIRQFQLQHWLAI

[19] = target: 5-hydroxytryptamine receptor 4 (Homo sapiens) (UniProt Q13639); experiment: Inhibition of 5-HT4 receptor (unknown origin) at 30 uM
5-hydroxytryptamine receptor 4 (Homo sapiens), sequence (Q13639 whole entry): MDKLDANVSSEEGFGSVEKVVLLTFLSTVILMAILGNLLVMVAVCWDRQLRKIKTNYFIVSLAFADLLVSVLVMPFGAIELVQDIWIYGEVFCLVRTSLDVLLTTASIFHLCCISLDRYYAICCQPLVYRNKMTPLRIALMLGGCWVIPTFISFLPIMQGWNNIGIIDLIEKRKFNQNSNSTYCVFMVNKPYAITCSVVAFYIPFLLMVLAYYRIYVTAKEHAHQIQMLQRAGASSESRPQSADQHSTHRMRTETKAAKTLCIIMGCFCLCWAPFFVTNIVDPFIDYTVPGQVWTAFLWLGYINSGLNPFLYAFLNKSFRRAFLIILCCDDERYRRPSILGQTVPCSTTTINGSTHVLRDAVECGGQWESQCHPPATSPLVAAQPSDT

[20] = target: Sodium-dependent serotonin transporter (Homo sapiens) (UniProt P31645); experiment: Inhibition of SERT (unknown origin) at 30 uM
Sodium-dependent serotonin transporter (Homo sapiens), sequence (P31645 whole entry, looked up): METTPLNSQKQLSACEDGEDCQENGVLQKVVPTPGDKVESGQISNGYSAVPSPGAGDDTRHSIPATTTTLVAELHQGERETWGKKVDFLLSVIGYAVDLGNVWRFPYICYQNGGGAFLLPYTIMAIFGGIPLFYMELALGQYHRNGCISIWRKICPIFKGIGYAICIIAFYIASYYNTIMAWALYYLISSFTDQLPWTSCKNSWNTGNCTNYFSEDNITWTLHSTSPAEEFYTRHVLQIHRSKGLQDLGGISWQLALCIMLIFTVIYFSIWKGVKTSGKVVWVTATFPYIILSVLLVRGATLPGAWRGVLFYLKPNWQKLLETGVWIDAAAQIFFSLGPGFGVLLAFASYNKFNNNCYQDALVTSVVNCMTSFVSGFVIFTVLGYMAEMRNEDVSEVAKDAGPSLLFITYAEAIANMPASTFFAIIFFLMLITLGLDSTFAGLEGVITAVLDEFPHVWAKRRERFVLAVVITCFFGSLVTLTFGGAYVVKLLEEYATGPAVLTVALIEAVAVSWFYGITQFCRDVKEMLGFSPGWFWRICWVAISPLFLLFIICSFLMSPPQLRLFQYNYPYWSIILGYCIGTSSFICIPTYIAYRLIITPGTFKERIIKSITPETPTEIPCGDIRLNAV

[21] = target: T1, Potassium voltage-gated channel subfamily KQT member 1 (Homo sapiens, UniProt P51787); experiment: Inhibition of potassium channel IKs (unknown origin)
T1 sequence (P51787 whole entry): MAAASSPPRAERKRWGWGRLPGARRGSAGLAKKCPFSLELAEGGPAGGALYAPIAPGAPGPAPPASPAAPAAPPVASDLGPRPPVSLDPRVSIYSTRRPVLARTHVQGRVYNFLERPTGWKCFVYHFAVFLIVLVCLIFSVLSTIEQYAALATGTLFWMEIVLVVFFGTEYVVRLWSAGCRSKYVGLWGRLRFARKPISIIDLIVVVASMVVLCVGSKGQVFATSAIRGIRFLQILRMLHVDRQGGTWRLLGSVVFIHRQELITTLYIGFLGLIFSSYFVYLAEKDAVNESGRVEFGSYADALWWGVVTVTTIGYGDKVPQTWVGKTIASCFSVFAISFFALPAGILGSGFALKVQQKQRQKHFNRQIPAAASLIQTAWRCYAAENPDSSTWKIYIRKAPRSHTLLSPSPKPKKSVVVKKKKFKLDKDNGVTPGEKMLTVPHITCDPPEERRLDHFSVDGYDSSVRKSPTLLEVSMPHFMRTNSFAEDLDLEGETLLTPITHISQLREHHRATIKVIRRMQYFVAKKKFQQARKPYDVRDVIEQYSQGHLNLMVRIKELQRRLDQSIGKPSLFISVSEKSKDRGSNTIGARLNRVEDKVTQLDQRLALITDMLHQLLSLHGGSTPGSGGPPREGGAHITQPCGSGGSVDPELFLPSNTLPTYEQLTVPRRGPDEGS
Method in brief: (§3)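 Automated IonWorks patch clamp was run on CHO or HEK cells expressing each channel. A channel-specific voltage pulse was applied before compound and again about 3 min after addition.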

[22] = target: Potassium voltage-gated channel subfamily A member 5 (Homo sapiens, UniProt P22460); experiment: Inhibition of potassium channel Kv1.5 (unknown origin); method in brief: as §3
[23] = target: Sodium channel protein type 5 subunit alpha (Homo sapiens, UniProt Q14524); experiment: Inhibition of […] channel Nav1.5 (unknown origin); method in brief: as §3
Sodium channel protein type 5 subunit alpha, sequence (Q14524 whole entry): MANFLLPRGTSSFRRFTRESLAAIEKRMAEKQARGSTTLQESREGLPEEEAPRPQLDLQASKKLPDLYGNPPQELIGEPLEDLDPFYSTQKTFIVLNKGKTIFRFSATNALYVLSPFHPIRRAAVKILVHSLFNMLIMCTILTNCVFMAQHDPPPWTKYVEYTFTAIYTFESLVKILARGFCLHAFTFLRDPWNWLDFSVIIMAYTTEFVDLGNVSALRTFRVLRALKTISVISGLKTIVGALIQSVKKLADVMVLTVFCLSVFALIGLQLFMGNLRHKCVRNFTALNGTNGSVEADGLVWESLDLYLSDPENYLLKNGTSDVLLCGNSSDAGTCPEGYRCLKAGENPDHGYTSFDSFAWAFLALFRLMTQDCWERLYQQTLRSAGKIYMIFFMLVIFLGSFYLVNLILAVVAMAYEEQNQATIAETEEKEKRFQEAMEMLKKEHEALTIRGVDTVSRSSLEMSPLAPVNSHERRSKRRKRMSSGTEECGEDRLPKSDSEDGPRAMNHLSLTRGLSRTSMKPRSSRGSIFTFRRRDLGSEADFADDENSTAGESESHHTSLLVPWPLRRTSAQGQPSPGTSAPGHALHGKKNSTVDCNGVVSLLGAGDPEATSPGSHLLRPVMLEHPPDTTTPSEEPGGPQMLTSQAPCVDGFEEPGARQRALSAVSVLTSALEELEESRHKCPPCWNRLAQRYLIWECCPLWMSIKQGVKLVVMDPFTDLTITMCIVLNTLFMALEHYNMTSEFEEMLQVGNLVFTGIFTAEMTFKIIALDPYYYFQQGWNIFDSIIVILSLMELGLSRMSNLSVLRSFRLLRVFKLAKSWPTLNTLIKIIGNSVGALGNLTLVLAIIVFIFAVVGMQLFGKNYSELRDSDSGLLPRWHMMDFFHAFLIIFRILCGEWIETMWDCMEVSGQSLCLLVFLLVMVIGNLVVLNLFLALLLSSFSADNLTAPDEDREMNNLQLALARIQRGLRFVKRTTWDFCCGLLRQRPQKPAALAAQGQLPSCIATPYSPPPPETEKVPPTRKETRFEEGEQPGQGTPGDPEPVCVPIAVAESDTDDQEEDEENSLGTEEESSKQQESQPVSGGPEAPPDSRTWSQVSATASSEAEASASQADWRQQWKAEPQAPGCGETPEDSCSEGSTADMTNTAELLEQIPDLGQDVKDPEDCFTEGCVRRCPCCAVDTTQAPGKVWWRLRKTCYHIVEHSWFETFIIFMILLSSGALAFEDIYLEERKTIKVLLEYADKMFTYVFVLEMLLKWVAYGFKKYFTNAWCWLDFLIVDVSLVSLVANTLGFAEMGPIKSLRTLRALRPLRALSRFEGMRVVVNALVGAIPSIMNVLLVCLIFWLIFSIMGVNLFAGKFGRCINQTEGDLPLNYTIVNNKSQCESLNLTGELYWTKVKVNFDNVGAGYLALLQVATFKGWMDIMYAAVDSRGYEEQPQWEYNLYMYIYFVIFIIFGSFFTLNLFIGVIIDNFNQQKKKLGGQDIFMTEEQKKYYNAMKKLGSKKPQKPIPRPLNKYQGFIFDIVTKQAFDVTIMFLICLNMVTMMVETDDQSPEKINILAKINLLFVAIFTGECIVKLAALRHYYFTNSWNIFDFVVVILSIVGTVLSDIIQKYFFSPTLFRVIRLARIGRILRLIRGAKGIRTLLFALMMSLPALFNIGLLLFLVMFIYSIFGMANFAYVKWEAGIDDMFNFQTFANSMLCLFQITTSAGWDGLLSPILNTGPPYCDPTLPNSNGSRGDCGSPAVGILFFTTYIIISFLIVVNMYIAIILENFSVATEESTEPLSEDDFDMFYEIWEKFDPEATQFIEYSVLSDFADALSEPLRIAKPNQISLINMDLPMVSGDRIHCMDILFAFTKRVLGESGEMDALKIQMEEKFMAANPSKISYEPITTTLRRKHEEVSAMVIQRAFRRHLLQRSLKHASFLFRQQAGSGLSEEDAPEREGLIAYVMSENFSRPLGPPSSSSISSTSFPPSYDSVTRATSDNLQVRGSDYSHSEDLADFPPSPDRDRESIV

[24] = target: Voltage-dependent L-type calcium channel subunit alpha-1C (Homo sapiens, UniProt Q13936); experiment: Inhibition of […] channel Cav1.2 (unknown origin); method in brief: as §3
[25] = target: Voltage-dependent T-type calcium channel subunit alpha-1H (Homo sapiens, UniProt O95180); experiment: Inhibition of […] channel Cav3.2 (unknown origin); method in brief: as §3

Row | SMILES | solubility [1] | MIC90 (Pseudomonas aeruginosa [2]) | MIC90 (Escherichia coli [3]) | MIC90 (Staphylococcus aureus) | fraction unbound [4] | IC50 [5] | logD [6] | IC50 [7] | further results
1 | COc1cnc2ccc(=O)n(C[C@@H](N)[C@H]3CC[C@H](NCc4ccc5c(n4)NC(=O)CO5)CC3)c2c1 | > 333 µM | 16 µg/mL (≈ 33.4 µM) | 8 µg/mL (≈ 16.7 µM) | 128 µg/mL (≈ 267 µM) | > 0.7 | 33 nM | -0.84 | > 100000 nM | 
2 | N[C@@H](Cn1c(=O)cnc2ccc(F)cc21)[C@H]1CC[C@H](NCc2ccc3c(n2)NC(=O)CO3)CC1 | > 333 µM | 0.25 µg/mL (≈ 0.536 µM) | < 0.06 µg/mL | 1 µg/mL (≈ 2.14 µM) | 0.7 | 28 nM | -0.41 | 174000 nM | 
3 | CNC(Cn1c(=O)cnc2cc(F)c(OC)cc21)[C@H]1CC[C@H](NCc2ncc3c(n2)NC(=O)CO3)CC1 (mixture of isomers) | > 333 µM | > 64 µg/mL | 16 µg/mL (≈ 31.3 µM) | 64 µg/mL (≈ 125 µM) |  | 39 nM |  |  | 
4 | N[C@@H](Cn1c(=O)ccc2ncc(F)cc21)[C@H]1CC[C@H](NCc2ccc3c(n2)NC(=O)CO3)CC1 | > 333 µM | 2 µg/mL (≈ 4.29 µM) | 1 µg/mL (≈ 2.14 µM) | 16 µg/mL (≈ 34.3 µM) |  | 34 nM | -1.02 | > 100000 nM | 
5 | COc1ccc2ncc(=O)n(C[C@H](N)[C@H]3CC[C@H](NCc4ccc5c(n4)NC(=O)CO5)CC3)c2c1 | > 333 µM | 0.5 µg/mL (≈ 1.04 µM) | 0.5 µg/mL (≈ 1.04 µM) | 1 µg/mL (≈ 2.09 µM) | 0.7 | 1 nM | -0.36 | > 333000 nM | 
6 | COc1ccc2ccc(=O)n(C[C@H](N)[C@H]3CC[C@H](NCc4ncc5c(n4)NC(=O)CO5)CC3)c2c1 | > 333 µM | 2 µg/mL (≈ 4.18 µM) | 0.5 µg/mL (≈ 1.04 µM) | 8 µg/mL (≈ 16.7 µM) | 0.71 | 5 nM | -0.54 | > 100000 nM | 
7 | COc1ccc2ncc(=O)n(CC(N)C3(F)CCC(NCc4ccc5c(n4)NC(=O)CO5)CC3)c2c1 (racemic) | > 333 µM | 8 µg/mL (≈ 16.1 µM) | 2 µg/mL (≈ 4.03 µM) | 0.5 µg/mL (≈ 1.01 µM) | 0.68 | 5 nM | 0.25 | > 33000 nM | 
8 | COc1cnc2ccc(=O)n(C[C@H](N)[C@H]3CC[C@H](NCc4ccc5c(n4)NC(=O)CO5)CC3)c2c1 | > 333 µM | 1 µg/mL (≈ 2.09 µM) | 0.5 µg/mL (≈ 1.04 µM) | 8 µg/mL (≈ 16.7 µM) | 0.78 | 2 nM | -0.86 | > 333000 nM | MIC90 (Pseudomonas aeruginosa [8]): 4 µg/mL (≈ 8.36 µM); MIC90 (Escherichia coli [9]): 0.5 µg/mL (≈ 1.04 µM); MIC90 (Klebsiella pneumoniae): 8 µg/mL (≈ 16.7 µM); clearance [10]: 47 mL/min/kg; Vd [11]: 13 L/kg; half-life [12]: 9 h; AUC [13]: 3900 ng·h/mL; clearance [14]: 14 mL/min/kg; Vd [15]: 2.7 L/kg; half-life [16]: 8 h; AUC [17]: 3800 ng·h/mL; inhibition [18]: 52%; inhibition [19]: 32%; inhibition [20]: 32%; IC50 [21]: > 333000 nM; IC50 [22]: > 333000 nM; IC50 [23]: > 333000 nM; IC50 [24]: > 333000 nM; IC50 [25]: > 333000 nM
9 | Cc1cc(=O)n(C[C@H](N)[C@H]2CC[C@H](NCc3ccc4c(n3)NC(=O)CO4)CC2)c2cc(F)ccc12 | > 333 µM | 0.5 µg/mL (≈ 1.04 µM) | 0.5 µg/mL (≈ 1.04 µM) | 1 µg/mL (≈ 2.09 µM) | 0.64 | 3 nM | -0.05 |  | 
10 | COc1ccc2ncc(=O)n(C[C@H](N)[C@H]3CC[C@H](NCc4ncc5c(n4)NC(=O)CO5)CC3)c2c1 | > 333 µM | 0.5 µg/mL (≈ 1.04 µM) | 0.2 µg/mL (≈ 0.417 µM) | 1 µg/mL (≈ 2.09 µM) | 0.6 | 2 nM | -0.48 | > 333000 nM | 
11 | COc1cc2c(cc1F)ncc(=O)n2C[C@H](N)[C@H]1CC[C@H](NCc2ncc3c(n2)NC(=O)CO3)CC1 | > 333 µM | 2 µg/mL (≈ 4.02 µM) | 2 µg/mL (≈ 4.02 µM) | 4 µg/mL (≈ 8.04 µM) | 0.56 | 4 nM | -0.42 | > 333000 nM | 
12 | Cc1cc(=O)n(C[C@H](N)[C@H]2CC[C@H](NCc3ncc4c(n3)NC(=O)CO4)CC2)c2cc(F)ccc12 | > 333 µM | 2 µg/mL (≈ 4.16 µM) | 0.5 µg/mL (≈ 1.04 µM) | 4 µg/mL (≈ 8.32 µM) | 0.66 | 2 nM | 0.06 | > 333000 nM | 
13 | COc1ccc2ncc(=O)n(CC[C@]3(N)CC[C@H](NCc4ccc5c(n4)NC(=O)CO5)CC3)c2c1 | > 333 µM | 8 µg/mL (≈ 16.7 µM) | 1 µg/mL (≈ 2.09 µM) | 2 µg/mL (≈ 4.18 µM) |  | 2 nM |  |  | 
14 | C[C@H]1COc2c(N3CCN(C)CC3)c(F)cc3c(=O)c(C(=O)O)cn1c23.C[C@H]1COc2c(N3CCN(C)CC3)c(F)cc3c(=O)c(C(=O)O)cn1c23.O [LEVOFLOXACIN] |  |  |  |  |  |  |  |  | MIC90 (Pseudomonas aeruginosa [8]): 16 µg/mL; MIC90 (Escherichia coli [9]): 16 µg/mL; MIC90 (Klebsiella pneumoniae): 64 µg/mL
